Data taken from paper PMC4333497 (British Journal of Cancer, 2015).
“Also recorded” adds a separate entry of the source.

Legend:
[1] = tested on: advanced solid tumours; test: Tumour response according to RECIST version 1.0; format: in vivo, human
Summary of the method: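 Tumours were assessed radiologically at baseline, at the end of every two 28-day cycles and at the end of treatment. Response was classified per RECIST version 1.0. Patients had at least one measurable lesion at entry and received oral capsules once or twice weekly until progression, unacceptable toxicity or withdrawal.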

[2] = Plasma pharmacokinetics of HSP990 after oral dosing; format: in vivo, human; conditions: for AUClast: day 22; for Cmax: steady state
Summary of the method: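 Oral dosing 30 min after a light breakfast, then a 3-h fast, with meal timing recorded. Plasma was assayed centrally by validated LC-MS/MS and analysed non-compartmentally. Day effect was tested by ANCOVA on log-transformed AUC and Cmax with a linear mixed-effect model.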

[3] = tested on: rats; conditions: preclinical pharmacology studies, ref Novartis, 2012; cited from earlier work
[4] = tested on: patients with advanced solid tumours; test: Dose-limiting toxicities and MTD/RP2D determination; format: in vivo, human
Summary of the method: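 Oral capsules, once or twice weekly, in 28-day cycles under fasting conditions. Cohorts had at least three patients. A DLT was any clinically relevant AE or abnormal laboratory value in the first 28 days. A Bayesian logistic regression model with escalation with overdose control estimated the posterior probability of DLT at each dose level from cycle 1 data. MTD/RP2D was set from the model plus safety review by investigators.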

[5] = tested on: advanced solid tumours; test: FDG-PET metabolic response; format: in vivo, human
Summary of the method: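 FDG-PET was done at screening/baseline, on day 10 of cycle 1 and on day 2 of cycle 3. Maximum SUV was summed across all target lesions (sSUVmax). A reduction of ⩾25% counted as objective metabolic response and an increase of ⩾25% as progression. Any new PET lesion counted as metabolic progression.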

[6] = rat model; preclinical; cited from earlier work
[7] = tested on: dogs; conditions: preclinical pharmacology studies, ref Novartis, 2012; cited from earlier work
[8] = tested on: HSP70; test: HSP70 levels in PBMCs by ELISA; format: in vivo, human
[9] = tested on: patients with advanced solid tumours; test: Safety: adverse events graded by NCI CTCAE version 3.0 in phase I study; format: in vivo, human
Summary of the method: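 Toxicity was graded by NCI CTCAE v3.0 during oral dosing in 28-day cycles. Assessments covered physical and neurological examination, vital signs, weight, performance status, and AEs/SAEs. Haematology, coagulation, biochemistry and urinalysis were done at baseline, on day 1 of every cycle, at the last visit and when clinically indicated. ECGs were done on day 1 of each cycle. ECHO/MUGA was done at baseline, at the end of cycles 2–4, then every other month. Data were summarised descriptively.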

[10] = all patients (N=64), two patients

With `COc1cccc(-c2cc(F)ccc2[C@H]2Cc3nc(N)nc(C)c3C(=O)N2)n1` [HSP990] the “Partial or complete responses (RECIST)” value ([1]; all patients) was “No objective responses were seen; also recorded: No partial or complete responses were observed”, the “Best overall response of stable disease” value ([1]; all patients (N=64)) was 25 patients and the “Prolonged stable disease (⩾6 months), patients” value ([1]; all patients (N=64)) was 11%. For the same molecule, the “Stable disease as best overall response, patients” value ([1]; all patients (N=64)) was 39%, the “Stable disease as best overall response, patients” value ([1]; twice-weekly dosing schedule (7 out of 11 patients)) was 64% and the AUClast ([2]; 25 mg twice-weekly) was 14200 ng·h/mL. The Cmax ([2]; 25 mg twice-weekly) was 232 ng/mL, the AUClast ([2]; 50 mg once-weekly) was 7959 ng/mL and the Cmax ([2]; 50 mg once-weekly) was 552 ng/mL. For the same molecule, the t1/2 ([2]; both dosing schedules) was roughly 20 h, the “Time to peak concentrations” value ([2]; both dosing schedules, postdose) was roughly 3 h and the Drug accumulation ([2]; days 1 and 22 of cycle 1, multiple- or twice-weekly doses) was “no drug accumulation”. The Apparent clearance ([2]; oral) was roughly 6.4 L/h, the Volume of distribution ([2]; oral, apparent) was roughly 200 L and the “Effects on CNS” value [3] was “no effects on CNS”. The “Total no. of patients with DLTs” value ([4]; 2.5 mg once weekly, 3 DLT evaluable patients) was 0, the “Total no. of patients with DLTs” value ([4]; 5 mg once weekly, 5 DLT evaluable patients) was 0 and the “Total no. of patients with DLTs” value ([4]; 10 mg once weekly, 7 DLT evaluable patients) was 0. The “Total no. of patients with DLTs” value ([4]; 20 mg once weekly, 6 DLT evaluable patients) was 0, the “Total no. of patients with DLTs” value ([4]; 30 mg once weekly, 4 DLT evaluable patients) was 0 and the “Number of DLTs encountered” value ([4]; 50 mg once a week, 22 patients) was 5 DLTs. For the same molecule, the “Total no. of patients with DLTs” value ([4]; 50 mg once weekly, 22 DLT evaluable patients) was 4, the “Patients who experienced DLTs” value ([4]; all dose levels and schedules) was “seven” and the “Patients with ⩾25% reduction in sSUVmax of target lesions” value (“Patients with ⩾25% reduction in sSUVmax” below) ([5]; 5 mg weekly) was 1 patient. The “Patients with ⩾25% reduction in sSUVmax” value ([5]; 25 mg twice weekly) was 3 patients, the “Patients with ⩾25% reduction in sSUVmax” value ([5]; 30 mg weekly) was 1 patient and the “Patients with ⩾25% reduction in sSUVmax” value ([5]; 50 mg weekly) was 6 patients. The Complete metabolic response ([5]; all patients) was “No complete metabolic response”, the “Distribution in brain tissues” value [6] was “highly distributed in the brain tissues” and the “Doses at which tremors and ataxia were observed” value [7] was no less than 2 mg/kg. The “HSP70 induction in PBMCs” value ([8]; once-weekly administration, 2.5 to 60 mg) was “tended to increase with dose across the 5 mg weekly to 30 mg weekly dose groups”, the “HSP70 induction in PBMCs” value ([8]; twice-weekly administration, 25 mg) was “greater than that seen in once weekly 30 mg to 60 mg dose levels” and the “Total no. of patients who discontinue HSP990 (cause) beyond cycle 1” value ([9]; 2.5 mg once weekly) was 0. The “Total no. of patients who discontinue HSP990 (cause) beyond cycle 1” value ([9]; 5 mg once weekly) was 0, the “Total no. of patients who discontinue HSP990 (cause) beyond cycle 1” value ([9]; 10 mg once weekly) was 0 and the “Total no. of patients who discontinue HSP990 (cause) beyond cycle 1” value ([9]; 20 mg once weekly) was 1 (digestive disorder). For the same molecule, the “Description of grade ⩾3 drug-related AEs beyond cycle 1” value ([9]; 25 mg twice weekly) was “Diarrhoea”, the “Grade ⩾3 drug-related AEs beyond cycle 1” value ([9]; 25 mg twice weekly) was 2 and the “Total no. of patients who discontinue HSP990 (cause) beyond cycle 1” value ([9]; 25 mg twice weekly) was 0. The “Total no. of patients who discontinue HSP990 (cause) beyond cycle 1” value ([9]; 30 mg once weekly) was 0, the “Grade ⩾3 drug-related AEs beyond cycle 1” value ([9]; 50 mg once weekly) was 6 and the “Description of grade ⩾3 drug-related AEs beyond cycle 1” value ([9]; 60 mg once weekly) was “Diarrhoea”. For the same molecule, the “Grade ⩾3 drug-related AEs beyond cycle 1” value ([9]; 60 mg once weekly) was 3, the “Total no. of patients who discontinue HSP990 (cause) beyond cycle 1” value ([9]; 60 mg once weekly) was 2 (diarrhoea) and the “Adverse events requiring dose adjustment or study drug interruption, patients” value ([9]; all patients (N=64)) was 30%. The “Discontinued treatment for AEs of any causality, patients” value ([9]; all patients (N=64)) was 14%, the “Drug-related AE that led to study discontinuation, patients” value ([9]; all patients (N=64)) was 11% and the “Drug-related abdominal pain, patients” value ([9]; all patients (N=64)) was 16%. For the same molecule, the “Drug-related anorexia, patients” value ([9]; all patients (N=64)) was 25%, the “Drug-related diarrhoea, patients” value ([9]; all patients (N=64)) was 73% and the “Drug-related dizziness, patients” value ([9]; all patients (N=64)) was 19%. For the same molecule, the “Drug-related insomnia, patients” value ([9]; all patients (N=64)) was 25%, the “Drug-related nausea, patients” value ([9]; all patients (N=64)) was 22% and the “Drug-related tremor, patients” value ([9]; all patients (N=64)) was 19%. For the same molecule, the “Drug-related vomiting, patients” value ([9]; all patients (N=64)) was 14%, the “Grade 3 QTc prolongation, drug-related” value [9, 10] was 3% and the “Grade 3 asthenia, drug-related” value [9, 10] was 3%. The “Grade 3 hyponatremia, drug-related” value [9, 10] was 3%, the “Grade 3 increased ALT and/or AST, drug-related” value [9, 10] was 3% and the Dose delays ([9]; all patients, mostly due to AEs) was 22 patients. The “Neurotoxicities leading to study drug discontinuation, patients” value ([9]; during and beyond cycle 1, all patients) was 14% and the Drug-related deaths ([9]; on study and up to 28 days after the last dose) was “No drug-related deaths”.
